Assay results: ChEMBL document CHEMBL4028911, “Discovery of a Small-Molecule Bromodomain-Containing Protein 4 (BRD4) Inhibitor That Induces AMP-Activated Protein Kinase-Modulated Autophagy-Associated Cell Death in Breast Cancer” (J Med Chem, 2017)
The source made the active and inactive calls. The calls are words filed in the database; no cut-off is given here.

Assays:
[1] = molecular target: T1, Bromodomain-containing protein 4 (Homo sapiens, UniProt O60885); assay: Inhibition of BRD4 in human MCF7 cells assessed as reduction in ULK1 protein expression at 1.5 uM up to 36 hrs by Western blot analysis; format: cell-based
Procedure, shortened: (§1)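 MCF-7 (1.5 μM) or MDA-MB-231 (3 μM) cells treated for indicated times. Adherent and floating cells lysed in RIPA with 1 mM PMSF. Equal protein run on 10-15% SDS-PAGE, blotted to PVDF, blocked in milk or BSA, HRP/ECL detection. β-actin loading control.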

MCF7 [2] = assay: Antiproliferative activity against human MCF7 cells after 24 hrs by MTT assay; format: functional, cell-based; settings: MCF7, 24 h
[3] = molecular target: T1, Bromodomain-containing protein 4; assay: Inhibition of recombinant human BRD4 bromodomain-1 (49 to 170 residues) expressed in Escherichia coli expression system after 120 mins by TR-FRET assay
Mus musculus [4] = assay: In vivo inhibition of c-Myc expression in BALB/c mouse xenografted with human MCF7 cells at 100 mg/kg, ig administered once a day for 24 days by Western blot analysis; format: functional, organism-based
Procedure, shortened: (§2)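 Tumor tissues excised from MCF-7 or MDA-MB-231 xenograft mice were lysed and analysed by western blot for BRD4, c-Myc, LC3 and cleaved caspase-3.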

[5] = molecular target: T1, Bromodomain-containing protein 4; assay: Inhibition of BRD4 interaction with AMPK in human MDA-MB-231 cells at 3 uM by co-immunoprecipitation assay; format: cell-based
Procedure, shortened: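 Cells lysed in RIPA buffer (40 mM Tris-HCl pH 7.5, 150 mM NaCl, 0.5% NP-40, 5% glycerol, 10 mM NaF, protease inhibitors). Lysates incubated overnight at 4 °C with BRD4 or p53 antibody plus protein A/G beads, washed 3 times, resolved on 10% SDS-PAGE and blotted for AMPKα or p53.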

MDA-MB-231 [6] = assay: Effect on mTOR expression in human MDA-MB-231 cells at 3 uM measured up to 36 hrs by Western blot analysis; format: ADME, cell-based; settings: mda-mb-231, 36 h
Procedure, shortened: (§3)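 MCF-7 (1.5 µM) or MDA-MB-231 (3 µM) cells treated for indicated times. Adherent and floating cells lysed in RIPA with 1 mM PMSF, 4°C for 1 h. Equal protein run on 10-15% SDS-PAGE, transferred to PVDF, blocked with milk or BSA, probed with primary then HRP secondary antibodies, ECL detection; β-actin as loading control.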

[7] = molecular target: T1, Bromodomain-containing protein 4; assay: Inhibition of BRD4 in human MDA-MB-231 cells assessed as increase in ATG13 phosphorylation at ser318 at 3 uM up to 36 hrs by Western blot analysis; format: cell-based; procedure, shortened: as §1
MCF7 [8] = assay: Induction of autophagy in human MCF7 cells assessed as upregulation of beclin1 expression at 1.5 uM measured up to 36 hrs by Western blot analysis; format: functional, cell-based; procedure, shortened: as §3
[9] = molecular target: T2, Serine/threonine-protein kinase ULK1 (Homo sapiens) (UniProt O75385); assay: Activation of recombinant human ULK1 (1 to 649 residues) expressed in baculovirus infected Sf9 cells at 1 to 10^6 nM using MBP as substrate after 60 mins in presence of ATP by […] assay
T2 sequence (whole entry): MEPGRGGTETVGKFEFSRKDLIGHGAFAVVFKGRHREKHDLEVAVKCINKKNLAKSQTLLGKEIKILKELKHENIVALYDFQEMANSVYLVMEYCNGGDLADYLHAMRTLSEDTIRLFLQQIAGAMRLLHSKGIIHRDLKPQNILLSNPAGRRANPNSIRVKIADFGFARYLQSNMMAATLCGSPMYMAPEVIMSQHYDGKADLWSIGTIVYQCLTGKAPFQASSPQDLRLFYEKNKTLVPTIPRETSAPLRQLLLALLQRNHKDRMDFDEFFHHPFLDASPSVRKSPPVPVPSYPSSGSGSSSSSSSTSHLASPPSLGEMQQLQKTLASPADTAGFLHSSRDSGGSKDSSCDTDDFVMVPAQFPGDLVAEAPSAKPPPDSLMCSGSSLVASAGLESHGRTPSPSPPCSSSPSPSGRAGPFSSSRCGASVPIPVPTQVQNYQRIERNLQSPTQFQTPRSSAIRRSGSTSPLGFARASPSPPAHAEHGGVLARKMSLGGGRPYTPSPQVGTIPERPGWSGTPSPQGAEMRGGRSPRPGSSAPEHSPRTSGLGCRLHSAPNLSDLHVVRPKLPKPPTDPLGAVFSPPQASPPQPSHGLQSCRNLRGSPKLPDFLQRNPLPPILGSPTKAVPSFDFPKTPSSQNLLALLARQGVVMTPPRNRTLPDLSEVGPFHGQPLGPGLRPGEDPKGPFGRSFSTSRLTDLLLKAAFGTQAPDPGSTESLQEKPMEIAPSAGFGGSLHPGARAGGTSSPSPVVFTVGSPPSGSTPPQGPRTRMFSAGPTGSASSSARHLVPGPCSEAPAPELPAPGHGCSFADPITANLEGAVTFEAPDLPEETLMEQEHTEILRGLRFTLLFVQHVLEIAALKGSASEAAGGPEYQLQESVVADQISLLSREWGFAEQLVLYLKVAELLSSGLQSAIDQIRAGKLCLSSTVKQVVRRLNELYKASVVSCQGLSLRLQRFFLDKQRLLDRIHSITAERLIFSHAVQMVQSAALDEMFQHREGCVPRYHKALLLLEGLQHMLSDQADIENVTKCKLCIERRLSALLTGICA
Procedure, shortened: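 ADP-Glo luminescent kinase assay; AMPK or ULK1 enzyme, substrate, ATP and compound diluted in 40 mM Tris pH 7.5, 20 mM MgCl2, 0.1 mg/ml BSA, 50 µM DTT. Enzyme (10 ng) mixed with MBP (0.1 µg/µl)/ATP (10 µM) and compound, 60 min at room temperature. ADP-Glo reagent 40 min, then detection reagent 30 min, luminescence read; signal rises with kinase activity.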

MDA-MB-231 [10] = assay: Antiproliferative activity against human MDA-MB-231 cells after 24 hrs by MTT assay; format: functional, cell-based; settings: MDA-MB-231, 24 h
Mus musculus [11] = assay: In vivo inhibition of BRD4 expression in BALB/c mouse xenografted with human MCF7 cells at 100 mg/kg, ig administered once a day for 24 days by Western blot analysis; format: functional, organism-based; procedure, shortened: as §2
MCF7 [12] = assay: Induction of autophagy in human MCF7 cells assessed as increase in LC3-2 expression at 1.5 uM by Western blot analysis; format: functional, cell-based; settings: TDE = time-dependent effect; procedure, shortened: as §3
MDA-MB-231 [13] = assay: Antitumor activity against human MDA-MB-231 cells xenografted in nude BALB/c mouse assessed as tumor growth inhibition at 25 to 100 mg/kg, ig administered once a day for 27 days measured every 3 days relative to control; format: functional
Procedure, shortened: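 Female BALB/c nude mice, 6-8 weeks, 20-22 g, injected subcutaneously with 5×10^6 MCF-7 or MDA-MB-231 cells. At 100 mm³ tumor volume (V = L×W²/2), split into four groups: 25, 50 or 100 mg/kg intragastric once daily for 24 or 27 days, or vehicle. Tumor volume and body weight measured every 3 days; tumors excised and weighed at end. MCF-7 n=7, MDA-MB-231 n=6 per group.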

[14] = molecular target: T1, Bromodomain-containing protein 4; assay: Inhibition of BRD4 in human MCF7 cells assessed as reduction in FIP200 protein expression at 1.5 uM up to 36 hrs by Western blot analysis; format: cell-based; procedure, shortened: as §1

With `Cc1cc(-c2nc3sc4c(c3c(=O)[nH]2)CCN(C)C4)cc(C)c1O` the inhibition [1] was “Active”, the IC50 (MCF7 [2]) was 1620 nM and the IC50 [3] was 470 nM. The Activity (Mus musculus [4]) was “Active”, the inhibition [5] was “Active” and the Activity (MDA-MB-231 [6]) was “Non-Toxic”. The inhibition [7] was “Active”, the Activity (MCF7 [8]) was “Active” and the Activity [9] was “inactive”. For the same compound, the IC50 (MDA-MB-231 [10]) was 3270 nM, the Activity (Mus musculus [11]) was “Active” and the Activity (MCF7 [12]) was “Tde”. The TGI (MDA-MB-231 [13]) was 76% and the inhibition [14] was “Active”.
